# Active and inactive are the calls of the source. No cut-off for these calls is given here.
# What was measured:
# Adenosine receptor A2b = molecular target: T1, Adenosine receptor A2b (Mus musculus, UniProt Q60614); experiment: Displacement of [3H]PSB-603 from recombinant mouse adenosine A2B receptor expressed in CHO cell membranes after 75 mins by liquid scintillation counting method
# T1 sequence (Q60614 whole entry): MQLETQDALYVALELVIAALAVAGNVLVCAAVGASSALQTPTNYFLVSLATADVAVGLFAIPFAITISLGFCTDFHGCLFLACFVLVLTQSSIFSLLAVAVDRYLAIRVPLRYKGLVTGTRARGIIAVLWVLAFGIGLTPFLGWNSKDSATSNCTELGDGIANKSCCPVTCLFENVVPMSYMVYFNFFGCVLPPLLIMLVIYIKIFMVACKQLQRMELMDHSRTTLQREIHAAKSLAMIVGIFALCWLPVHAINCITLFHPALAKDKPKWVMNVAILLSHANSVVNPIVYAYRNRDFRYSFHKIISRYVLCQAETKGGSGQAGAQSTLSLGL
# Summary of the method: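 [³H]PSB-603 (0.3 nM) used with CHO membranes expressing human, mouse or rat A2BAR, 75 min at rt. Membranes pre-incubated 10-15 min with ADA 0.12 IU/mL. Nonspecific binding defined with 10 µM DPCPX. DMSO 2.5 % final. Filtration on GF/B with ice-cold 50 mM Tris-HCl pH 7.4 containing 0.1 % BSA, then scintillation counting. Curves used 6-7 concentrations over 3 log units. At least three experiments.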
# Adenosine receptor A1 [1] = molecular target: T2, Adenosine receptor A1 (Rattus norvegicus, UniProt P25099); experiment: Displacement of [3H]CCPA from adenosine A1 receptor in rat brain cortical membranes after 90 mins by liquid scintillation counting method; type: cell membranes
# T2 sequence (P25099 whole entry): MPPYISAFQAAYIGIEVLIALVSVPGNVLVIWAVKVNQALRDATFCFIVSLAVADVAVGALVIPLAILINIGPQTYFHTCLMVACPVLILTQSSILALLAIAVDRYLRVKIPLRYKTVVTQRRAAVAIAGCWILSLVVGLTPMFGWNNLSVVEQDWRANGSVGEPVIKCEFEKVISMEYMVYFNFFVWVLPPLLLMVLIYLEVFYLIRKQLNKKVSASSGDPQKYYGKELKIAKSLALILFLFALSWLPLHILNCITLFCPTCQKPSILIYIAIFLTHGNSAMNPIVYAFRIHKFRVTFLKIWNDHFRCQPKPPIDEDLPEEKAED
# Summary of the method: (§1)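 [³H]CCPA (1 nM) used with rat brain cortical or human A1-CHO membranes, 90 min at rt. Membranes pre-incubated 10-15 min with ADA 0.12 IU/mL. Nonspecific binding defined with 10 µM CADO. Compounds dissolved in DMSO, 2.5 % final. Filtration on GF/B filters with ice-cold Tris-HCl washes, then scintillation counting. Curves used 6-7 concentrations spanning 3 log units. At least three experiments, in duplicate (human) or triplicate (rat).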
# Adenosine receptor A3 = molecular target: T3, Adenosine receptor A3 (Homo sapiens, UniProt P0DMS8); experiment: Displacement of [3H]PSB-11 from recombinant human adenosine A3 receptor expressed in CHO cell membranes after 45 mins by liquid scintillation counting method
# T3 sequence (P0DMS8 whole entry): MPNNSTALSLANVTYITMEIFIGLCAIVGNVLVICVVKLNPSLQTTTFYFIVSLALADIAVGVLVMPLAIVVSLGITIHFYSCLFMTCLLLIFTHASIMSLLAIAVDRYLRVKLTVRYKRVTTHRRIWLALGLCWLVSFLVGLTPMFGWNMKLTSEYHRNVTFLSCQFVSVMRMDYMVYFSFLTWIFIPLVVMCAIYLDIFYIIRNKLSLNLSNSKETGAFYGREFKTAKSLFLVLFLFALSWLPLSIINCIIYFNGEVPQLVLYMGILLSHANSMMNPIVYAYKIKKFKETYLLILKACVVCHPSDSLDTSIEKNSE
# Summary of the method: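 Human A3-CHO membranes incubated with [³H]PSB-11 (1 nM) for 45 min at rt, after 10-15 min pre-incubation with ADA 0.12 IU/mL. Nonspecific binding defined with 100 µM R-PIA. DMSO 2.5 % final. GF/B filtration, then scintillation counting. Curves used 6-7 concentrations over 3 log units. At least three experiments in duplicate.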
# Adenosine receptor A1 [2] = molecular target: T4, Adenosine receptor A1 (Homo sapiens, UniProt P30542); experiment: Displacement of [3H]CCPA from recombinant human adenosine A1 receptor expressed in CHO cell membranes after 90 mins by liquid scintillation counting method; summary of the method: as §1
# T4 sequence (P30542 whole entry): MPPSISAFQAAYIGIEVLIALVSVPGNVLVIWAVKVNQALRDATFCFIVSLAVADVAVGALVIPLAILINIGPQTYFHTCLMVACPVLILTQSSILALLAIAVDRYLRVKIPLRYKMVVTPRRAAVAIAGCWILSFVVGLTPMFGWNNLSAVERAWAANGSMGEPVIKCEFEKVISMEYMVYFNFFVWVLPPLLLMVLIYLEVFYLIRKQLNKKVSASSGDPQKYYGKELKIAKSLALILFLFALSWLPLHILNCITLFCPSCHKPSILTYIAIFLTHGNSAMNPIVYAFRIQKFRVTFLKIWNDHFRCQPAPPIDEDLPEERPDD
# [3] = Selectivity ratio of Ki for adenosine A2A receptor in rat brain striatal membranes to Ki for recombinant mouse adenosine A2B receptor expressed in CHO cell membranes; type: cell-based
# [4] = Binding affinity to wild type CHO cell membranes at 100 nM after 15 mins by confocal microscopic method; type: cell-based, Cricetulus griseus; conditions: chinese hamster, 0.25 h, 0.1 µM
# Summary of the method: (§2)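 Live CHO cells stably expressing human A2BAR (or wild-type CHO as control) grown on chambered coverslips to about 80 % confluency. Incubated with fluorescent ligand (100 nM) for 15 min at 37°C, alone or after 30 min pre-incubation with PSB-603 (100 nM) or DPCPX (1 µM). Confocal laser scanning imaging with identical settings across conditions. Three similar experiments.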
# Homo sapiens [5] = species: Homo sapiens; experiment: Selectivity ratio of Ki for recombinant human adenosine A2A receptor expressed in HEK cell membranes to Ki for recombinant human adenosine A2B receptor expressed in CHO cell membranes; type: cell-based
# Homo sapiens [6] = species: Homo sapiens; experiment: Selectivity ratio of Ki for recombinant human adenosine A1 receptor expressed in CHO cell membranes to Ki for recombinant human adenosine A2B receptor expressed in CHO cell membranes; type: cell-based
# [7] = Selectivity ratio of Ki for recombinant human adenosine A2A receptor expressed in HEK cell membranes to Ki for recombinant rat adenosine A2B receptor expressed in CHO cell membranes; type: cell-based
# [8] = molecular target: T5, Adenosine receptor A2b (Homo sapiens) (UniProt P29275); experiment: Binding affinity to recombinant human adenosine A2B receptor expressed in CHO cell membranes at 100 nM after 15 mins by confocal microscopic method; type: cell-based; summary of the method: as §2
# T5 sequence (whole entry): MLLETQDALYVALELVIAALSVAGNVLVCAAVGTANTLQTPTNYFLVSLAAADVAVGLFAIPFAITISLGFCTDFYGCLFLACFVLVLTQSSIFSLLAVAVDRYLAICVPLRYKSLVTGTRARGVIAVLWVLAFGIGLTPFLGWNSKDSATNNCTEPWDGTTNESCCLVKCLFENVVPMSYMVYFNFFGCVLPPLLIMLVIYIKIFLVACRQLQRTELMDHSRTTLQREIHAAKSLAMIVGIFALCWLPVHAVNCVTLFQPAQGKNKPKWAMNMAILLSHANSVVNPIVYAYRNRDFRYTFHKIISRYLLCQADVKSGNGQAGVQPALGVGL
smiles,measurement,setting,value
CCCn1c(=O)[nH]c2nc(-c3ccc(OCC(=O)NCCC4=C5C(C)=CC(C)=[N+]5[B-](F)(F)n5c(C)cc(C)c54)cc3)[nH]c2c1=O,Ki,Adenosine receptor A2b,1.32 nM
same,Ki,Adenosine receptor A1 [1],422 nM
same,Ki,Adenosine receptor A3,> 10000 nM
same,Ki,Adenosine receptor A1 [2],≥ 10000 nM
same,Ratio Ki,[3],> 150
same,Activity,[4],Not Active
same,Ratio Ki,Homo sapiens [5],> 150
same,Ratio Ki,Homo sapiens [6],> 1000
same,Ratio Ki,[7],> 1000
same,Activity,[8],Active

# Reference: ChEMBL document CHEMBL4184319, “Fluorescent-Labeled Selective Adenosine A2B Receptor Antagonist Enables Competition Binding Assay by Flow Cytometry” (J Med Chem, 2018)
